Source: PubChem BioAssay
Records with an inconclusive call do not appear.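 Rule for the calls, unless noted: active = RAM network inhibition above 8.4% in each of two replicates, 3 SD over the compound average; inconclusive = above 8.4% inhibition in only one replicate; inactive = 8.4% inhibition or less in each replicate.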

Key:
[1] = S. cerevisiae growth inhibition in permissive medium (OD615), pilot counter-assay for S. cerevisiae lifespan shortening project, permissive growth control (AID 705;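 active = growth inhibition above 25% in both replicates, a cutoff set 3 SD above the mean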); conditions: OD615, 24 h, at 10 µM, hits give high values
Procedure, shortened: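 System: S. cerevisiae with engineered DeaD lifespan system. Medium: SC raffinose/galactose permissive medium. Doses: single compound dose of 10 µM, 0.25% DMSO final. Schedule: 24 h exposure, 30 °C. Measured by: OD615 turbidity read. Read-out: growth inhibition.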

[2] = S. cerevisiae growth inhibition in restrictive medium, OD615, pilot screen, restrictive growth control, yeast lifespan reduction project (AID 706;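 active = growth inhibition above a set limit, 3 SD over mean compound inhibition, in both replicates, cut at about 43% in these data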;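 note: modified DeaD lifespan yeast strain shifted to restrictive glucose medium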); conditions: OD615, 48 h, at 10 µM, hits give high values
Procedure, shortened: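 Assay system – genetically modified Saccharomyces cerevisiae, DeaD replicative lifespan assay strain · Medium – CSMM-D glucose medium · Doses – 10 µM compound, 0.25% DMSO · Times – 4 h pre-incubation, 48 h exposure at 30 °C · Signal – optical density at 615 nm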

[3] = doxorubicin toxicity protection in MRP-1 cells – H69AR cells, CellTiter-Glo, duplicate, MRP-1 activator project, pilot screen (AID 807;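 active = viability increase at or above a cutoff of the median across tested compounds plus 3 SD, cut at about 8.5% in these data, passing the limit was not always enough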;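 note: compound pretreatment 18-22 h then 72 h combined with doxorubicin; 0% = doxorubicin alone and 100% = vehicle without doxorubicin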); conditions: H69AR viability with doxorubicin, CellTiter-Glo luminescence; at 10 µM; hits give high values
[4] = viability of HCT116 without oncogenic beta-catenin – human colon tumor cells, pilot screen (AID 823;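 active = cell viability at or below a set limit in both duplicate runs, the limit being the all-compound median minus 4 SD, cut at about 23% in these data, passing the limit was not always enough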;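 note: 0% = wells killed by 20 µM Hyamine and 100% = untreated DMSO cell wells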); conditions: HCT116 beta-catenin knockout viability, CellTiter-Glo, 60 h; at 10 µM; hits give low values
[5] = viability of PTEN-null HCT116 cells – cell-based, HCT116 clonal line, CellTiter-Glo, pilot screen (AID 824;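 active = viability at or below 27.92% in each of two runs, the all-compound median minus 4 SD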;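 note: 0% = 20 µM Hyamine control and 100% = vehicle cell control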); conditions: HCT116 PTEN-deleted viability, 60 h, at 10 µM, hits give low values
[6] = RAM pathway blockade in budding yeast – dse1pr::URA3 reporter, 5-FOA selection, pilot screen (AID 869;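 active = inhibition over a set limit, the all-compound mean plus 3 SD, in both replicate runs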;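 note: 0% = DMSO wells with no growth and 100% = 10 µM 1-NA-PP1 with full growth; RAM network block rescues cells from 5-FOA so hits raise OD615 growth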); conditions: S. cerevisiae dse1pr::URA3 5-FOA growth, OD615, 2 d; at 10 µM; hits give high values; strain carries analog-sensitive mutant Cbk1 kinase
[7] = RAM signaling pathway blockade in yeast – S. cerevisiae, Pdr1DBD-CYC8 efflux-inhibited sensitized strain, primary screen (AID 1298);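 note: 0% = DMSO untreated cells without growth and 100% = 10 µM 1-NA-PP1 full growth; higher means more yeast growth rescued from 5-FOA killing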; conditions: S. cerevisiae cbk1-as DSE1-URA3 strain, 5-FOA growth OD615, 2 d; at 50 µM; hits give high values

Cn1c(C(=O)N2CCN(C(=O)c3ccco3)CC2)cc2c(=O)n(C)c3ccccc3c21
inactive: growth inhibition [1] -3.88% | growth inhibition [2] 5.88% | viability increase [3] -4.21% | viability [4] 92.9% | viability [5] 87% | inhibition [6] 0.83% | RAM network inhibition [7] 2.87%

Cc1cccc(OCCCC(=O)Nc2ccc(N3CCOCC3)cc2)c1
inactive: growth inhibition [1] -17% | growth inhibition [2] -11.5% | viability increase [3] -0.5% | viability [4] 90.7% | viability [5] 96.8% | inhibition [6] 2.59% | RAM network inhibition [7] 3.73%

O=C(NCCCN1CCOCC1)NC12CC3CC(CC(C3)C1)C2
inactive: growth inhibition [1] -1.84% | growth inhibition [2] 2.31% | viability increase [3] -0.98% | viability [4] 104% | viability [5] 105% | inhibition [6] 0.625% | RAM network inhibition [7] 0.01%

COc1ccc(Cc2nc(-c3ccc(-n4cccc4)cc3)no2)cc1
inactive: growth inhibition [1] 0.23% | growth inhibition [2] -11.5% | viability increase [3] 3.66% | viability [4] 98.3% | viability [5] 88% | inhibition [6] 3.82% | RAM network inhibition [7] 3.16%

O=C(CCCCCN1C(=O)C2C3C=CC(C3)C2C1=O)Nc1nccs1 (configuration not stated)
inactive: growth inhibition [1] -3.44% | growth inhibition [2] -2.41% | viability increase [3] -1.31% | viability [4] 100% | viability [5] 91.5% | inhibition [6] 0.215% | RAM network inhibition [7] 4.28%

COc1cc(OC)cc(-c2cc3nc(C)c(CCC(=O)O)c(C)n3n2)c1
inactive: growth inhibition [1] 0.5% | growth inhibition [2] -1.06% | viability increase [3] -2.31% | viability [4] 96.6% | viability [5] 96.6% | inhibition [6] 0.805% | RAM network inhibition [7] 1.56%

Cn1c(C(=O)N2CCCC2)cc2c(=O)n(C)c3ccccc3c21
inactive: growth inhibition [1] -2.97% | growth inhibition [2] 3.21% | viability increase [3] -3.32% | viability [4] 102% | viability [5] 95.5% | inhibition [6] 2.04% | RAM network inhibition [7] -0.2%

COCCOC(=O)C1=C(C)NC2=C(C(=O)CCC2)C1c1ccc2c(c1)OCO2 (configuration not stated)
inactive: growth inhibition [1] -3.56% | growth inhibition [2] -17.8% | viability increase [3] -2.23% | viability [4] 93.9% | viability [5] 93% | inhibition [6] 1.08% | RAM network inhibition [7] 0.14%

CCc1cc2c(=O)c(-c3nc4ccccc4n3C)c(C(C)C)oc2c(CN2CCN(C)CC2)c1O
inactive: growth inhibition [1] -3.21% | growth inhibition [2] 8.45% | viability increase [3] -0.59% | viability [4] 69.4% | viability [5] 82.8% | inhibition [6] 1.74% | RAM network inhibition [7] 1.64%

COc1ccc(-c2c(C)oc3c(CN4CCN(C)CC4)c(O)ccc3c2=O)cc1
inactive: growth inhibition [1] -13.2% | growth inhibition [2] -13.7% | viability increase [3] -8.83% | viability [4] 106% | viability [5] 96.5% | inhibition [6] 0.58% | RAM network inhibition [7] -0.85%

CN1CCN(Cc2ccc(-c3ccc(Cl)cc3)o2)CC1
inactive: growth inhibition [1] -15.8% | growth inhibition [2] -22.6% | viability increase [3] -2.14% | viability [4] 86.1% | viability [5] 102% | inhibition [6] 1.56% | RAM network inhibition [7] 2.49%

Cc1onc(-c2ccccc2Cl)c1C(=O)OCN1C(=O)c2ccccc2C1=O
inactive: growth inhibition [1] -16.8% | growth inhibition [2] -12.5% | viability increase [3] -2.89% | viability [4] 90% | viability [5] 99% | inhibition [6] 0.93% | RAM network inhibition [7] 5.34%

CC1(C)CC(NC(=O)C23CCC(C)(C(=O)C2)C3(C)C)CC(C)(C)N1 (configuration not stated)
inactive: growth inhibition [1] -4.15% | growth inhibition [2] -6.33% | viability increase [3] -0.11% | viability [4] 96.2% | viability [5] 95.1% | inhibition [6] 2.67% | RAM network inhibition [7] 3.01%

COc1cccc(C2c3c(oc4ccccc4c3=O)C(=O)N2c2ccccn2)c1 (configuration not stated)
inactive: growth inhibition [1] -2.5% | growth inhibition [2] -15.9% | viability increase [3] 0.48% | viability [4] 92.4% | viability [5] 97.2% | inhibition [6] 0.28% | RAM network inhibition [7] 4.39%

O=C(OCCN1C(=O)c2ccccc2C1=O)c1cc2ccccc2o1
inactive: growth inhibition [1] -11.6% | growth inhibition [2] -4.04% | viability increase [3] 0.07% | viability [4] 97.3% | viability [5] 99.1% | inhibition [6] 2.92% | RAM network inhibition [7] 3.68%

CCOc1ccc(Oc2nc(NCC(C)C)nc(OC)n2)nn1
inactive: growth inhibition [1] -8.33% | growth inhibition [2] 5.96% | viability increase [3] 0.16% | viability [4] 94.8% | viability [5] 91.5% | inhibition [6] 2.14% | RAM network inhibition [7] -1.03%

CC1Cn2c(nnc2-c2cccc(N)c2)S1 (configuration not stated)
inactive: growth inhibition [1] 1.06% | growth inhibition [2] 14.3% | viability increase [3] -1.3% | viability [4] 98.7% | viability [5] 100% | inhibition [6] 1.52% | RAM network inhibition [7] 3.44%

CCCCCCNC(=O)C(C(=O)OCC)C1CCCCC1 (configuration not stated)
inactive: growth inhibition [1] -4.1% | growth inhibition [2] -1.5% | viability increase [3] -1.52% | viability [4] 84% | viability [5] 82.2% | inhibition [6] 0.15% | RAM network inhibition [7] 3.88%

COCCOC(=O)C1=C(C)NC2=C(C(=O)CC(C)(C)C2)C1c1ccc(N(C)C)cc1 (configuration not stated)
inactive: growth inhibition [1] -16.1% | growth inhibition [2] -21.2% | viability increase [3] -0.49% | viability [4] 97.4% | viability [5] 98.3% | inhibition [6] -0.03% | RAM network inhibition [7] 3.6%

Cc1ccc(N2Cc3ccccc3OC(C)C2=O)cc1 (configuration not stated)
inactive: growth inhibition [1] -1.43% | growth inhibition [2] 0.105% | viability increase [3] -3.99% | viability [4] 90.3% | viability [5] 91.3% | inhibition [6] 0.735% | RAM network inhibition [7] 1.16%

CCCCNC(=O)c1ccc(CS(=O)(=O)c2ccc(OC)cc2)o1
inactive: growth inhibition [1] -14.2% | growth inhibition [2] -23% | viability increase [3] -0.64% | viability [4] 107% | viability [5] 97.8% | inhibition [6] 0.45% | RAM network inhibition [7] 2.18%

CCOC(=O)c1ccc(NC(=O)CSc2nc3c(c(=O)n2-c2ccccc2OC)SCC3)cc1
inactive: growth inhibition [1] -1.49% | growth inhibition [2] -14.6% | viability increase [3] -2.33% | viability [4] 85.7% | viability [5] 81.4% | inhibition [6] 1.34% | RAM network inhibition [7] 3.9%

CC1CCCC(NC(=O)Cn2cc3c(n2)CCCCC3)C1C (configuration not stated)
inactive: growth inhibition [1] -16% | growth inhibition [2] -6.99% | viability increase [3] 0.62% | viability [4] 95.7% | viability [5] 90.8% | inhibition [6] -0.355% | RAM network inhibition [7] 0.1%

O=C(c1ccco1)N1CCN(c2nc3ccsc3c(=O)s2)CC1
inactive: growth inhibition [1] -0.135% | growth inhibition [2] 6.59% | viability increase [3] -3.19% | viability [4] 97.1% | viability [5] 94.3% | inhibition [6] 2.1% | RAM network inhibition [7] 5.38%

O=C(c1oc(=O)c2ccccc2c1-c1ccccc1)N1CCC(O)CC1
inactive: growth inhibition [1] -2.27% | growth inhibition [2] -0.17% | viability increase [3] -2.96% | viability [4] 97.6% | viability [5] 91.6% | inhibition [6] 1.25% | RAM network inhibition [7] 1.92%

CC(C)c1ccc(NC(=O)c2cccnc2)cc1
inactive: growth inhibition [1] -3.85% | growth inhibition [2] -12.2% | viability increase [3] 0.68% | viability [4] 89.4% | viability [5] 94.3% | inhibition [6] 0.32% | RAM network inhibition [7] 2.26%

Cc1cc(C)n2nc(S(=O)(=O)NC3CCCCC3)nc2n1
inactive: growth inhibition [1] -7.41% | growth inhibition [2] -7.9% | viability increase [3] -0.66% | viability [4] 103% | viability [5] 98.5% | inhibition [6] 1.06% | RAM network inhibition [7] -0.89%

Cc1cc(C)cc(-c2nc(-c3ccncc3)no2)c1
inactive: growth inhibition [1] 0.275% | growth inhibition [2] 15.9% | viability increase [3] 3.69% | viability [4] 91.1% | viability [5] 92% | inhibition [6] 1.11% | RAM network inhibition [7] 5.99%

Nc1c(C(=O)Nc2ccc3c(c2)OCCO3)nnn1CCc1ccccc1
inactive: growth inhibition [1] -3.04% | growth inhibition [2] 3.6% | viability increase [3] -5.88% | viability [4] 39.1% | viability [5] 35.4% | inhibition [6] 1.43% | RAM network inhibition [7] 7.68%

C=CCn1c(SCC(=O)NCc2ccco2)nc2sc3c(c2c1=O)CCC3
inactive: growth inhibition [1] -1.65% | growth inhibition [2] 0.995% | viability increase [3] -4.9% | viability [4] 98.6% | viability [5] 92.6% | inhibition [6] 2.48% | RAM network inhibition [7] 1.5%

O=C(O)CCCC(=O)Nc1ccc(Cl)c(Cl)c1
inactive: growth inhibition [1] 4.12% | growth inhibition [2] -2% | viability increase [3] -0.13% | viability [4] 95.4% | viability [5] 98.1% | inhibition [6] 0.165% | RAM network inhibition [7] 1.64%

CC1CN(C(=O)c2cc3ccccc3oc2=O)CC(C)O1 (configuration not stated)
inactive: growth inhibition [1] 5.08% | growth inhibition [2] -3.64% | viability increase [3] 0.49% | viability [4] 98.4% | viability [5] 103% | inhibition [6] 0.555% | RAM network inhibition [7] 2.33%

CCOC(=O)c1sc(NC(=O)c2ccco2)nc1-c1ccccc1
inactive: growth inhibition [1] -1.62% | growth inhibition [2] -1.76% | viability increase [3] -2.38% | viability [4] 105% | viability [5] 95.5% | inhibition [6] 4.44% | RAM network inhibition [7] 4.08%

C=CCOC(=O)C1=C(C)NC(C)=C(C(=O)OCC=C)C1c1ccc(O)cc1
inactive: growth inhibition [1] -6.92% | growth inhibition [2] -8.46% | viability increase [3] -4.51% | viability [4] 78.1% | viability [5] 71% | inhibition [6] 0.035% | RAM network inhibition [7] 2.05%

O=C(Nc1cccc2c1CCCC2)c1ccc(Br)o1
inactive: growth inhibition [1] -11.8% | growth inhibition [2] 6.87% | viability increase [3] -1.15% | viability [4] 79.6% | viability [5] 68% | inhibition [6] 2.19% | RAM network inhibition [7] 9.1%

Cc1cc(Cl)ccc1NC(=O)CSc1nnc(-c2ccncc2)n1Cc1ccco1
inactive: growth inhibition [1] 5.41% | growth inhibition [2] 25% | viability increase [3] 0.37% | viability [4] 92.5% | viability [5] 93.9% | inhibition [6] 1% | RAM network inhibition [7] 3.58%
